ChEMBL document CHEMBL5360619
Calls of active or inactive are those of the source. The calls are words filed in the database; no cut-off is given here.

Legend:
[1] = Apparent permeability across apical to basolateral side in human Caco-2 cells at 2 uM by LC-MS/MS analysis; assay type: ADME, cell-based
Outline: (§1)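 Caco-2 monolayers grown on permeable filters, used day 21. Drug solution 2 μM in prewarmed HBSS applied apical or basolateral, pH 7.4 both sides, 37 °C, stirring 500 rpm; 5 μM enalaprilat as integrity control. Receiver sampled at 30 min, donor sampled for mass balance; LC–MS/MS with warfarin internal standard.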

[2] = Efflux ratio of apparent permeability across […] side in human Caco-2 cells at 2 uM by LC-MS/MS analysis; assay type: ADME, cell-based; conditions: caco-2, 2 µM; outline: as §1
Cytochrome P450 3A4 [3] = target: T1, Cytochrome P450 3A4 (Homo sapiens, UniProt P08684); experiment: Inhibition of CYP3A4 in human liver microsomes using midazolam as substrate incubated for 10 mins in presence of NADPH by LC-MS/MS analysis; assay type: ADME, Microsome
Outline: (§2)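 Human liver microsomes 0.2 mg/mL in 100 mM phosphate pH 7.4; compound final 1, 10 and 100 μM (1% DMSO). Substrates: midazolam 5 μM (10 min) or testosterone 50 μM (30 min). Started with NADPH, stopped with ice-cold acetonitrile containing internal standard; LC–MS/MS.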

Cytochrome P450 3A4 [4] = target: T1, Cytochrome P450 3A4; experiment: Inhibition of CYP3A4 in human liver microsomes using testosterone as substrate incubated for 30 mins in presence of NADPH by LC-MS/MS analysis; assay type: ADME, Microsome; outline: as §2
[5] = Cytotoxicity against human Calu-3 cells assessed as reduction in cellular ATP level incubated for 72 hrs by celltiter-glo assay; assay type: toxicity, cell-based; conditions: read-out: LD50
Outline: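 Calu-3 cells (DMEM, 10% FBS) plated 10,000/well for 18 h, then medium switched to 2% FBS; eight twofold doses 250 down to […], compounds as imidazole salts in DMSO with IMD/DMSO controls.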

[6] = Therapeutic index, ratio of LD50 for human IMR-90 cells to IC50 for antimycobacterial activity against Mycobacterium tuberculosis Erdman; assay type: toxicity; conditions: read-out: TI
Outline: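 LD50 from 48 h MTT assay in HEK 293, BEAS-2B or IMR-90 cells divided by MABA IC50 against Mtb.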

[7] = test system: Mycobacterium tuberculosis; experiment: Inhibition of biofilm formation in Mycobacterium tuberculosis Erdman assessed as inhibition of biofilm pellicle formation at 2.5 to 50 uM pretreated for 3 weeks under low oxygen and further treated for 3 weeks under aerated condition in presence of 0.05% tyloxapol by optical density based analysis; assay type: functional, organism-based; conditions: dose 2.5-50 µM, time 6.0 weeks
Outline: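 Pellicle assay with 0.05% tyloxapol added to each well to prevent biofilm; otherwise Sauton's medium inoculated with Mtb plus compound, sealed airtight 3 weeks at 37 °C, 5% CO2, then opened for 3 weeks aerobic.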

[8] = test system: Mycobacterium tuberculosis; experiment: (§3) Antimycobacterial activity against Mycobacterium tuberculosis H37Rv expressing GFP infected in mouse RAW264.7 cells assessed as inhibition of intracellular mycobacterial growth by measuring reduction in percentage of infected cells incubated for 5 days by SYTO 60 dye based automated high-content fluorescent microscopic analysis; assay type: functional, organism-based; conditions: time 5.0 day
Outline: (§4)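 RAW 264.7 macrophages infected with GFP-expressing H37Rv for 3 h at 37 °C with shaking, washed by centrifugation, then seeded at 20,000 cells/well onto compounds dispensed acoustically from DMSO stocks, DMSO backfill. Incubated 5 days at 37 °C, 5% CO2, stained with SYTO 60, four confocal images per well; percentage of infected cells and bacterial area per infected cell scored. IC50 from dose–response; four replicates.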

[9] = test system: Mycobacterium tuberculosis; experiment: as §3, with “bacterial area per” for “percentage of”; assay type: functional, organism-based; conditions: time 5.0 day; outline: as §4
RAW264.7 = experiment: Cytotoxicity against mouse RAW264.7 cells assessed as reduction in cell viability at 0.01 to 10 uM incubated for 5 days by SYTO 60 dye based automated high-content fluorescent microscopic analysis; assay type: toxicity; conditions: raw264.7, 120 h, dose 0.01-10 µM, time 5 day
Outline: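 RAW 264.7 cells in RPMI-1640 with 10% heat-inactivated FBS, 20,000 cells/well added to compounds acoustically dispensed from DMSO stocks, DMSO backfill; 5 days at 37 °C, 5% CO2. SYTO 60 staining, four confocal images per well, total cell number counted; dose–response plotted.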

CYP3A4 [10] = experiment: Selectivity index, ratio of IC50 for CYP3A4 in human liver microsomes using midazolam as substrate to IC50 for antimycobacterial activity against Mycobacterium tuberculosis Erdman; assay type: toxicity; conditions: probe midazolam, read-out: Ratio IC50
CYP3A4 [11] = experiment: Selectivity index, ratio of IC50 for CYP3A4 in human liver microsomes using testosterone as substrate to IC50 for antimycobacterial activity against Mycobacterium tuberculosis Erdman; assay type: toxicity; conditions: probe testosterone, read-out: Ratio IC50
[12] = Solubility of compound in tween-free sauton's medium; assay type: physicochemical

T1 sequence (P08684 whole entry): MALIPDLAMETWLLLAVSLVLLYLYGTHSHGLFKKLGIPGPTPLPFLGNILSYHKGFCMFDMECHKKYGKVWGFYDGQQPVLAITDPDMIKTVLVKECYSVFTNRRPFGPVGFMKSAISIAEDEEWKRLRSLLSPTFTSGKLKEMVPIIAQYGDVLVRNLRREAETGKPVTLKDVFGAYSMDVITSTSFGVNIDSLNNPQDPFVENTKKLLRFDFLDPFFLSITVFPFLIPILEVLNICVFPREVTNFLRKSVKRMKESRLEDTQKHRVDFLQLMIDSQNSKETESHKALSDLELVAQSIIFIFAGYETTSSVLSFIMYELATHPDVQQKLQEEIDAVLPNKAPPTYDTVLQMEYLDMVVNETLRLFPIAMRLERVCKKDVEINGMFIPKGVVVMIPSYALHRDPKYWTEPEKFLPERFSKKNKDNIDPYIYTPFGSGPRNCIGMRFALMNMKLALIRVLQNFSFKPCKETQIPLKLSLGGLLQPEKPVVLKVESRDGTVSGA

Row | SMILES | IC50 (Cytochrome P450 3A4 [3]) | IC50 (Cytochrome P450 3A4 [4]) | Activity (RAW264.7) | selectivity ratio (CYP3A4 [10]) | selectivity ratio (CYP3A4 [11]) | solubility [12] | also measured
1 | CC(C)(C)c1ccc(-c2nnc(SCc3cc(=O)n4c(c3C3CC3)SCC4C(=O)O)o2)cc1 (racemic) | > 100 µM | > 100 µM | – | – | – | – | Papp A→B at 2 µM [1]: 0.88 ×10⁻⁶ cm/s; Ratio [2]: 1.5
2 | O=C(O)C1CSc2c(C3CC3)c(-c3cc(-c4ccc5ccccc5c4)no3)cc(=O)n21.c1c[nH]cn1 (racemic) | – | – | Non-Toxic | ≥ 16 | ≥ 16 | – | CC50 at 72 h [5]: > 250 µM; selectivity ratio [6]: 168; inhibition [7]: inactive; Activity [8]: Active; Activity [9]: Active
3 | O=C(O)C1CSc2c(C3CC3)c(Cc3cccc4ccccc34)cc(=O)n21.c1c[nH]cn1 (racemic) | – | – | Non-Toxic | ≥ 16 | ≥ 16 | – | –
4 | O=C(O)C1CSc2c(C3CC3)c(CSc3nnc(-c4cccc(C(F)(F)F)c4)o3)cc(=O)n21 (racemic) | – | – | – | – | – | Insoluble | –
5 | CC(C)(C)c1ccc(-n2cc(-c3cc(=O)n4c(c3C3CC3)SCC4C(=O)O)nn2)cc1 (racemic) | > 100 µM | > 100 µM | – | – | – | – | –
6 | O=C(O)C1CSc2c(C3CC3)c(-c3cc(-c4ccccc4)no3)cc(=O)n21 (racemic) | – | – | – | – | – | Insoluble | –
